# Sampled rows, rich in hits. Any-hit rate of the full collection: about 2.3%.
# MEKK2 WT-MEK5 – modulators of MEK5 binding to wildtype MEKK2, primary screen, biochemical, multiplex bead flow cytometry, Alexa488-MEK5; Mitogen-activated protein kinase kinase kinase 2 (Homo sapiens), Q9Y2U5; Alexa488-MEK5 binding to MEKK2 WT; actives lie on both sides; binding response (% of control), % at 10 µM; hit rate 1.1% among 290,000; in the data active = binding response below about 67% or above about 130%
# ABCG2 block – ABCG2 efflux pump inhibitors, primary screen, multiplex with ABCB1, IgMXP3 cells, flow cytometry; Broad substrate specificity ATP-binding cassette transporter ABCG2 (Homo sapiens), Q9UNQ0; JC-1 efflux; inhibition, % at 6.6 µM; hit rate 0.1% among 190,000;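 active = inhibition above 80%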;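 also: 0% = DMSO and 100% = nicardipine control wells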
#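 Read-out basis: Efflux inhibition in percent versus controls | Test system: ABCG2 IgMXP3 and barcoded ABCB1 CCRF-Adr cell mix | Quantity: 3 million cells/mL in well | Schedule: 10 min at 25 °C | Control set: Nicardipine as high control, DMSO as low control | Reagent: JC-1 as fluorescent efflux pump substrate | Signal: Flow cytometry of retained JC-1 fluorescence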
# MEKK2mut PB1 HTS – MEK5 binding signal on mutant MEKK2 PB1, primary screen, biochemical, multiplex bead flow cytometry, Alexa488-MEK5; percent response, % at 10 µM; AID 1530, 2009; Alexa488-MEK5 binding to MEKK2 mutant; hit rate 0.35% among 290,000; in the data active = percent response above about 24%, passing the limit was not always enough
# ABCB1 inh – ABCB1 efflux pump inhibitors, primary screen, cell-based, multiplex, flow cytometry, ABCG2 counter-screen. CCRF-Adr cells, JC-1 efflux. inhibition, % at 6.6 µM. hit rate 0.067% among 190,000. AID 1326, 2008; in the data active = inhibition above about 40%;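 also: 0% = vehicle and 100% = reference inhibitor; higher value means more JC-1 retained so stronger ABCB1 efflux block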
# MEKK3 PB1 HTS – modulators of MEKK3-MEK5 PB1 binding, primary screen, biochemical, wildtype MEKK3, multiplex bead flow cytometry, Alexa488-MEK5; AID 1529, 2009; bead-based flow cytometry, Alexa488-MEK5 binding to MEKK3; actives lie on both sides; 0 = blocked by unlabeled MEK5, 100 = vehicle; Mitogen-activated protein kinase kinase kinase 3 (Homo sapiens), Q99759; hit rate 1.4% among 290,000; binding response (% of control), % at 10 µM;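 active = binding response more than 3 SD above or below the average of its plate-row segment, actives on both sides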;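 also: Alexa488 bead fluorescence after subtracting the streptavidin-only scavenger bead signal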
# Target sequence (Q99759 whole entry, looked up): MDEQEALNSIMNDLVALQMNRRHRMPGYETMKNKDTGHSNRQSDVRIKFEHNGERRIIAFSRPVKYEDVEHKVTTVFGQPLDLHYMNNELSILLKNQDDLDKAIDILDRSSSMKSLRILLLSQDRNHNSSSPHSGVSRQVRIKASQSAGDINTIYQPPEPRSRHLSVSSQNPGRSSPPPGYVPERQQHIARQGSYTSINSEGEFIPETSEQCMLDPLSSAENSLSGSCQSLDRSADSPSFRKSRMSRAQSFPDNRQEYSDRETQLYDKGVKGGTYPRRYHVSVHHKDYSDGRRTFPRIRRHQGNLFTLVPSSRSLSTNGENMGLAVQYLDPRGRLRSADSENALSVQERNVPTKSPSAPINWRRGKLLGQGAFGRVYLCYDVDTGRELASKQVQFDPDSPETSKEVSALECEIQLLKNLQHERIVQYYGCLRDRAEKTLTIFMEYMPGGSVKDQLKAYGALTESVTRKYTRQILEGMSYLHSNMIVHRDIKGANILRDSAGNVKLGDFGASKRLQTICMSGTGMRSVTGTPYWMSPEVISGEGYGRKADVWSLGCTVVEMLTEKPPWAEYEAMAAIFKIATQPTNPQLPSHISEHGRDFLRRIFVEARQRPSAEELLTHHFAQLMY
# MEKK2wt confirm – modulators of MEK5 binding to wildtype MEKK2, confirmation, biochemical, single concentration, multiplex bead flow cytometry | shares compounds with MEKK3 PB1 HTS | Alexa488-MEK5 binding to MEKK2 WT; actives lie on both sides | binding response (% of control), % at 10 µM | hit rate 2.4% among 5,900; in the data active = binding response below about 16% or above about 210%; inactive = in between
# MEKK2mut confirm – mutant MEKK2 PB1-MEK5 binding signal retest – biochemical, single concentration, multiplex bead flow cytometry, confirmation. shares compounds with MEKK3 PB1 HTS. Alexa488-MEK5 binding to MEKK2 mutant. percent response, % at 10 µM. hit rate 2% among 5,900; in the data active = percent response mostly above about 71%, no sharp cut-off; inactive = mostly below about 38%;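 also: higher means compound restores mutant binding toward wildtype level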
# MEKK3 confirm – MEKK3 wild-type PB1 binding to MEK5, inhibitors, confirmation, biochemical, bead multiplex flow cytometry, single concentration, wildtype; shares compounds with MEKK3 PB1 HTS; Alexa488-MEK5 binding to MEKK3; active compounds read low; binding response (% of control), % at 10 µM; hit rate 1.8% among 5,900;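 active = binding response below 72% of control, or above a set upper limit, though filed actives all read lower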;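 also: 100% = DMSO only wells and 0% = binding blocked by excess unlabeled MEK5; lower values mean stronger disruption of MEK5 binding to MEKK3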
# Starred values were filed as active, the others as inactive; x = no result shown; [ ] = remark or other dose.
SMILES,MEKK2 WT-MEK5,ABCG2 block,MEKK2mut PB1 HTS,ABCB1 inh,MEKK3 PB1 HTS,MEKK2wt confirm,MEKK2mut confirm,MEKK3 confirm
C=CCN(CC(=O)Nc1c(C)cccc1CC)C(=O)SCCC,95,8,-9,1,81*[inhibitor],98,-1,99
CC(=O)c1cccc(NC(=O)Nc2ccc3c(c2)OCO3)c1,98,x,1,x,99,x,x,x
CCC(Oc1cc(Cl)ccc1Cl)C(=O)N1CCCN(C)CC1 (configuration not stated),103,x,4,x,102,x,x,x
COCc1nc2oc3ccc(F)cc3c(=O)c2cc1C(=O)OC,102,x,0,x,99,x,x,x
Cn1ccnc1Sc1cc(NCCCO)c([N+](=O)[O-])c2nonc12,113,0,0,0,132*,101,-2,99
O=C(O)c1ccc(NC(=S)NC(=O)c2cccc(COc3ccccc3)c2)cc1,89,-1,-6,-1,103,x,x,x
CCSc1nnc(-c2ccncc2)o1,90,0,-2,0,96,x,x,x
COCCNC(=O)c1cn(C)c2ccccc2c1=O,74,6,-14,0,70*[inhibitor],98,-8,96
COc1ccc(/C=N/NC(=O)c2nc(-c3ccccc3)n(-c3ccccc3)n2)cc1OC,108,24,1,4,151*,102,4,105
COCCNCC(O)CON=C1c2ccccc2-c2ccccc21 (configuration not stated),120,0,11,1,106,x,x,x
O=C(CSc1nc2ccccc2c(=O)n1-c1ccc(OC(F)F)cc1)NCc1cccs1,105,5,0,1,138*,100,0,102
COc1cc(C(=O)N/N=C(\C)c2ccccn2)cc(OC)c1OC,95,x,-3,x,96,x,x,x
CCCCN(C)CC(O)Cn1cc(/C=C/C(=O)c2ccc(OCC)cc2)c2ccccc21 (configuration not stated),200*,x,62*,x,108,169,42,101
COc1cc(NC(=O)Cn2cnc(S(=O)(=O)N3CCOCC3)c2)cc(OC)c1OC,97,x,-2,x,96,x,x,x
COc1ccc(CSc2n[nH]c(C)n2)cc1[N+](=O)[O-],106,3,4,0,130*,-3.0*[inhibitor],-5,94
COc1ccc(CNCC(O)(c2ccc(Cl)cc2)c2ccc(Cl)cc2)cc1,154*,7,10,5,105,167,26,106
COc1ccc(C(=O)NCc2n[nH]c(=S)n2-c2ccccc2)cc1OC,-5.0*[inhibitor],8,-40,1,-1.0*[inhibitor],110,11,107
O=C(CSc1nnc(CNC(=O)c2ccccc2)o1)Nc1nccs1,111,x,11,x,107,x,x,x
O=C(Nc1ccccc1N1CCOCC1)c1cccnc1,112,1,2,0,128*,106,0,104
O=c1c2c3c(sc2nc2n1CCCCC2)CCCCC3,97,4,2,0,102,x,x,x
COc1ccc(C(=O)Nc2ccnn2C2CCN(C(=O)c3cccnc3)CC2)cc1,108,x,12,x,106,x,x,x

# Screening results as filed in PubChem.
